Results taken from ChEMBL document CHEMBL4007430, “Synthesis and Cytostatic and Antiviral Profiling of Thieno-Fused 7-Deazapurine Ribonucleosides” (J Med Chem, 2017).

Columns and labels:
CCRF-CEM [1] = experiment: Cell cycle arrest in human CCRF-CEM cells assessed as accumulation at S phase at IC50 after 24 hrs by propidium iodide staining-based flow cytometric analysis (reference value: 44.20%); format: functional
CCRF-CEM [2] = experiment: Cytotoxicity against human CCRF-CEM cells assessed as cell growth inhibition after 72 hrs by MTS assay
HL-60 = experiment: Cytotoxicity against human HL60 cells assessed as reduction in cell viability after 72 hrs by XTT assay; format: functional, cell-based; conditions: HL-60, 72 h
Summary of the method: (§1)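 Cells were incubated with compound for 3 days. Viability was then measured with the XTT tetrazolium assay.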

HepG2 = experiment: Cytotoxicity against human HepG2 cells assessed as reduction in cell viability after 72 hrs by XTT assay; format: functional, cell-based; conditions: HepG2, 72 h; summary of the method: as §1
[3] = Drug level in human BJ cells at 1 umol/L measured per 5 x 10^5 cells after 1 hr by UPLC-MS/MS analysis; format: ADME, cell-based; conditions: 1 µM
[4] = Drug level in human BJ cells at 10 umol/L measured per 5 x 10^5 cells after 3 hrs by UPLC-MS/MS analysis; format: ADME, cell-based; conditions: 10 µM
HCT-116 [5] = experiment: Cytotoxicity against p53 deficient human HCT116 cells assessed as cell growth inhibition after 72 hrs by MTS assay; format: functional, cell-based; conditions: HCT-116, 72 h
Summary of the method: (§2)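 Cells were exposed to compound for 3 days, then stained with MTS as a quantitative metabolic read-out. IC50 is the concentration that inhibits cell growth by 50%.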

CCRF-CEM [6] = experiment: Inhibition of RNA synthesis in human CCRF-CEM cells assessed as decrease in BrU incorporation by measuring synthesized RNA levels at IC50 after 24 hrs by propidium iodide staining-based flow cytometric method (reference value: 53.09%); format: functional
CCRF-CEM [7] = experiment: Cell cycle arrest in human CCRF-CEM cells assessed as accumulation at G0/G1 phase at IC50 after 24 hrs by propidium iodide staining-based flow cytometric analysis (reference value: 41.11%); format: functional
CCRF-CEM [8] = experiment: Inhibition of mitosis in human CCRF-CEM cells assessed as pH3Ser10 positive cells after 24 hrs by flow cytometric analysis; format: functional, cell-based
CCRF-CEM [9] = experiment: Inhibition of mitosis in human CCRF-CEM cells assessed as pH3Ser10 positive cells at IC50 after 24 hrs by flow cytometric analysis (reference value: 1.74%); format: functional
[10] = Drug level in human HCT116 cells at 1 umol/L measured per 5 x 10^5 cells after 1 hr by UPLC-MS/MS analysis; format: ADME, cell-based; conditions: hct-116, 1 h, 1 µM
K562 = experiment: Cytotoxicity against human K562 cells assessed as cell growth inhibition after 72 hrs by MTS assay; format: functional, cell-based; conditions: K562, 72 h; summary of the method: as §2
HCT-116 [11] = experiment: Cytotoxicity against human HCT116 cells assessed as cell growth inhibition after 72 hrs by MTS assay; format: functional, cell-based; conditions: HCT-116, 72 h; summary of the method: as §2
BJ = experiment: Cytotoxicity against human BJ cells assessed as cell growth inhibition after 72 hrs by MTS assay; format: cell-based; summary of the method: as §2
CCRF-CEM [12] = experiment: Inhibition of DNA synthesis in human CCRF-CEM cells assessed as decrease in BrdU incorporation by measuring synthesized DNA levels at 5 times IC50 after 24 hrs by propidium iodide staining-based flow cytometric analysis (reference value: 52.66%); format: functional
[13] = Cytotoxicity against human HuH7 cells; format: cell-based, Huh-7
CCRF-CEM [14] = experiment: Induction of apoptosis in human CCRF-CEM cells assessed as accumulation at subG1 phase at 5 times IC50 after 24 hrs by propidium iodide staining-based flow cytometric analysis (reference value: 2.32%); format: functional
MRC5 = experiment: Cytotoxicity against human MRC5 cells assessed as cell growth inhibition after 72 hrs by MTS assay; format: cell-based; conditions: MRC5, 72 h; summary of the method: as §2
CCRF-CEM [15] = experiment: Cell cycle arrest in human CCRF-CEM cells assessed as accumulation at S phase at 5 times IC50 after 24 hrs by propidium iodide staining-based flow cytometric analysis (reference value: 44.20%); format: functional
CCRF-CEM [16] = experiment: Inhibition of mitosis in human CCRF-CEM cells assessed as pH3Ser10 positive cells at 5 times IC50 after 24 hrs by flow cytometric analysis (reference value: 1.74%); format: functional
CCRF-CEM [17] = experiment: Inhibition of DNA synthesis in human CCRF-CEM cells assessed as decrease in BrdU incorporation by measuring synthesized DNA levels at IC50 after 24 hrs by propidium iodide staining-based flow cytometric analysis (reference value: 52.66%); format: functional
[18] = Cytotoxicity against mrp-1/mdr-1 overexpressing human CEM-DNR-bulk cells assessed as cell growth inhibition after 72 hrs by MTS assay; format: functional, cell-based
Summary of the method: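 Cells were exposed to compound for 3 days, then stained with MTS as a quantitative metabolic read-out.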

CCRF-CEM [19] = experiment: Cell cycle arrest in human CCRF-CEM cells assessed as accumulation at G2/M phase at IC50 after 24 hrs by propidium iodide staining-based flow cytometric analysis (reference value: 14.70%); format: functional
[20] = Drug level in human BJ cells at 1 umol/L measured per 5 x 10^5 cells after 3 hrs by UPLC-MS/MS analysis; format: ADME, cell-based; conditions: 1 µM
U2OS = experiment: Cytotoxicity against human U2OS cells assessed as cell growth inhibition after 72 hrs by MTS assay; format: functional, cell-based
CCRF-CEM [21] = experiment: Induction of apoptosis in human CCRF-CEM cells assessed as accumulation at subG1 phase at IC50 after 24 hrs by propidium iodide staining-based flow cytometric analysis (reference value: 2.32%); format: functional
[22] = Cytotoxicity against human K562-TAX cells assessed as cell growth inhibition after 72 hrs by MTS assay; format: functional, cell-based; summary of the method: as §2
[23] = Drug level in human HCT116 cells at 10 umol/L measured per 5 x 10^5 cells after 3 hrs by UPLC-MS/MS analysis; format: ADME, cell-based; conditions: hct-116, 3 h, 10 µM
[24] = Drug level in human HCT116 cells at 10 umol/L measured per 5 x 10^5 cells after 1 hr by UPLC-MS/MS analysis; format: ADME, cell-based; conditions: hct-116, 1 h, 10 µM
HeLa S3 = experiment: Cytotoxicity against human HeLaS3 cells assessed as reduction in cell viability after 72 hrs by XTT assay; format: functional, cell-based; conditions: HeLa S3, 72 h; summary of the method: as §1
CCRF-CEM [25] = experiment: Inhibition of RNA synthesis in human CCRF-CEM cells assessed as decrease in BrU incorporation by measuring synthesized RNA levels at 5 times IC50 after 24 hrs by propidium iodide staining-based flow cytometric method (reference value: 53.09%); format: functional
CCRF-CEM [26] = experiment: Cell cycle arrest in human CCRF-CEM cells assessed as accumulation at G0/G1 phase at 5 times IC50 after 24 hrs by propidium iodide staining-based flow cytometric analysis (reference value: 41.11%); format: functional
CCRF-CEM [27] = experiment: Cell cycle arrest in human CCRF-CEM cells assessed as accumulation at G2/M phase at 5 times IC50 after 24 hrs by propidium iodide staining-based flow cytometric analysis (reference value: 14.70%); format: functional
Hepatitis C virus [28] = experiment: Anti-HCV activity against Hepatitis C virus genotype 1b infected in human Huh7 replicon cells after 96 hrs by luciferase reporter gene assay; format: functional, cell-based, Hepacivirus hominis; conditions: Huh-7, 96 h
[29] = Drug level in human HCT116 cells at 1 umol/L measured per 5 x 10^5 cells after 3 hrs by UPLC-MS/MS analysis; format: ADME, cell-based; conditions: hct-116, 3 h, 1 µM
Hepatitis C virus [30] = experiment: Anti-HCV activity against Hepatitis C virus genotype 2a infected in human Huh7 replicon cells after 96 hrs by luciferase reporter gene assay; format: functional, cell-based, Hepacivirus hominis; conditions: Huh-7, 96 h
A549 = experiment: Cytotoxicity against human A549 cells assessed as cell growth inhibition after 72 hrs by MTS assay; format: functional, cell-based; conditions: A549, 72 h; summary of the method: as §2
[31] = Drug level in human BJ cells at 10 umol/L measured per 5 x 10^5 cells after 1 hr by UPLC-MS/MS analysis; format: ADME, cell-based; conditions: 10 µM

Row | Compound | Activity (CCRF-CEM [1]) [%] | IC50 (CCRF-CEM [2]) [nM] | IC50 (HL-60) [nM] | IC50 (HepG2) [nM] | Drug uptake [4] [pmol] | IC50 (HCT-116 [5]) [nM] | BrU+ cells (%) (CCRF-CEM [6]) | Activity (CCRF-CEM [7]) [%] | Activity (CCRF-CEM [8]) | pH3Ser10+ cells (%) (CCRF-CEM [9]) | Drug uptake [10] [pmol] | IC50 (K562) [nM] | IC50 (HCT-116 [11]) [nM] | IC50 (BJ) [nM] | BrdU+ cells (%) (CCRF-CEM [12]) | CC50 [13] [nM] | Activity (CCRF-CEM [14]) [%] | IC50 (MRC5) [nM] | Activity (CCRF-CEM [15]) [%] | pH3Ser10+ cells (%) (CCRF-CEM [16]) | further results
1 | CSc1ncnc2c1c1sccc1n2[C@@H]1O[C@H](CO)[C@@H](O)[C@H]1O | 34.12 | 27 | 510 | 360 | 3161.5 | 90 | 1.46 | 44.14 | Dose-dependent effect | 1.92 | 105.4 | 350 | 50 | 1250 | 51.49 | > 44400 | 18.15 | 9010 | 38.11 | 1.03 | Drug uptake [3]: 711.7 pmol; BrdU+ cells (%) (CCRF-CEM [17]): 51.67%; IC50 [18]: 1460 nM; Activity (CCRF-CEM [19]): 21.65%; Drug uptake [20]: 1750.5 pmol; IC50 (U2OS): 460 nM; Activity (CCRF-CEM [21]): 10.83%; IC50 [22]: 2200 nM; Drug uptake [23]: 1299 pmol; Drug uptake [24]: 525.5 pmol; IC50 (HeLa S3): 720 nM; BrU+ cells (%) (CCRF-CEM [25]): 0.16%; Activity (CCRF-CEM [26]): 41.28%; Activity (CCRF-CEM [27]): 20.61%; EC50 (Hepatitis C virus [28]): 470 nM; Drug uptake [29]: 602.8 pmol; EC50 (Hepatitis C virus [30]): 340 nM; IC50 (A549): 660 nM; Drug uptake [31]: 2298.3 pmol
2 | CSc1ncnc2c1c1ccsc1n2[C@@H]1O[C@H](CO)[C@@H](O)[C@H]1O | 47.81 | 200 | 860 | 680 | 633.7 | 270 | 37.25 | 40.36 | Dose-dependent effect | 1.36 | 278.5 | 510 | 200 | 6900 | 56.64 | > 44400 | 3.53 | 46000 | 53.26 | 1.13 | BrdU+ cells (%) (CCRF-CEM [17]): 52.99%; IC50 [18]: > 50000 nM; Activity (CCRF-CEM [19]): 11.83%; Drug uptake [20]: 253.6 pmol; IC50 (U2OS): 350 nM; Activity (CCRF-CEM [21]): 2.79%; IC50 [22]: > 50000 nM; Drug uptake [23]: 444 pmol; Drug uptake [24]: 320.7 pmol; IC50 (HeLa S3): 300 nM; BrU+ cells (%) (CCRF-CEM [25]): 23.92%; Activity (CCRF-CEM [26]): 33.16%; Activity (CCRF-CEM [27]): 13.58%; EC50 (Hepatitis C virus [28]): 130 nM; Drug uptake [29]: 293.6 pmol; EC50 (Hepatitis C virus [30]): 800 nM; IC50 (A549): 800 nM; Drug uptake [31]: 331.6 pmol
